Screening results (PubChem)
This is a sample that favours compounds with a hit; in the whole collection about 2.7% have one here.
SIAE primary = human SIAE inhibition, primary screen | inhibition, % at 9.66 µM | Q9HAT2 | 0.69% of 370,000 active | SIAE FP-Rh probe binding, fluorescence polarization | AID 1053197;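 active means inhibition above a cutoff: mean of compounds within the control limits plus 3 SD of those, cut at about 17% in these data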;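 further: 0% = plate median of compound wells and 100% = probe without SIAE protein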
ABHD4 inh = inhibitors of mouse ABHD4 | Q8VD66 | purified mABHD4, FP-Rh probe fluorescence polarization | inhibition, % at 8.92 µM | 0.54% of 370,000 active;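 active means inhibition exceeding the mean over every tested compound plus 3 SD, cut at about 30% in these data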;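 further: 0% = plate median of compound wells and 100% = S159A mutant with DMSO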
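Doses – 8.92 µM, single dose · Material – wild-type mouse ABHD4 protein · Replication – single well per compound (singlicate) · Measure – percent inhibition of probe binding, normalized to plate controls · Schedule – 45 min compound pre-incubation plus 60 min probe step, 25 °C · Detection – fluorescence polarization with parallel and perpendicular emission, 525/598 nm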
PRMT1 FP inh = blocks human protein arginine methyltransferase 1; 1.3% of 370,000 active; inhibition, % at 2.79 µM; Q99873; recombinant PRMT1, activity-based probe fluorescence polarization;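 active means inhibition above about 21% made by adding two undisclosed values, limit read from the data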
TCR-CD3 inh = human TCR-CD3 binding inhibition. TAMRA-labeled TCR probe fluorescence, biochemical. inhibition, % at 9.4 µM. 0.37% of 360,000 active. AID 651800; in the data active means inhibition above about 19%;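 further: recombinant mutant TCR 2C K166C tagged with TAMRA read by polarization; 0% = receptor in buffer alone and 100% = receptor with positive control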
HTRA1 inh = inhibitors of human serine peptidase HTRA1 | 0.5% of 340,000 active | AID 504803 | recombinant HTRA1, FP-rhodamine activity-based probe, fluorescence polarization | inhibition, % at 5.96 µM; in the data active means inhibition above about 36%;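 further: 0% = enzyme with DMSO and 100% = wells lacking enzyme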
Target sequence (Q92743 whole entry, looked up): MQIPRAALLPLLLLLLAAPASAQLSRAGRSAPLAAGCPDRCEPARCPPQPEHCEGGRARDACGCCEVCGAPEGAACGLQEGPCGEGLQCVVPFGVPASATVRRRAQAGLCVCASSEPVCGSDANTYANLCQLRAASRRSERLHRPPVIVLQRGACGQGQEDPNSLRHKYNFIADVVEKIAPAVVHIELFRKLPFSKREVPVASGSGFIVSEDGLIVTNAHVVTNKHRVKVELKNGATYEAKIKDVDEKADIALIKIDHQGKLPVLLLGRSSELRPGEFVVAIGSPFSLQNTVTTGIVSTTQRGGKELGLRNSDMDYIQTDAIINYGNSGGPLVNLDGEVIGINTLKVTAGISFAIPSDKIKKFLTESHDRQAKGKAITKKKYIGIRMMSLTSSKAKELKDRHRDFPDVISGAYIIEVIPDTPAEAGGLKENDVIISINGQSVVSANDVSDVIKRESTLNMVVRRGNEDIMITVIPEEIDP
Active calls of the source: *; . = not tested or not shown.

SMILES | SIAE primary | ABHD4 inh | PRMT1 FP inh | TCR-CD3 inh | HTRA1 inh
CCCCn1c(N)c(N(CCC(C)C)C(=O)c2cc(-c3ccco3)nc3ccccc23)c(=O)[nH]c1=O | 5 | 8 | 22* | 12 | 4
CC(=O)N1CCC(=NNC(=O)CSc2cc(C)c(Br)cc2C)CC1 | 0 | 3 | -2 | 1 | 3
Nc1cc(Cl)nc(N/N=C/c2ccccc2[N+](=O)[O-])n1 | 18* | 2 | 3 | 2 | 3
COc1cc(C2C(C#N)=C(N)OC3=C2C(=O)CCC3)c([N+](=O)[O-])cc1OC (centres undefined) | 2 | 23 | 21* | 2 | 5
O=C1c2ccccc2C(=O)N1Cc1ccco1 | 2 | 5 | -1 | 7 | -2
CCS(=O)(=O)c1ccc(N=Nc2ccc(O)c3ncccc23)c(OC)c1 | 4 | 22 | 4 | -3 | 47*
COc1ccc(C(=O)CCN2CCCC(C)C2)cc1 (centres undefined) | 0 | -6 | 25* | 2 | -4
O=C1CSC(=S)N1Nc1ccccc1 | -24 | -45 | 24* | -38 | -22
O=C(NC(Cc1ccccc1)C(=O)O)/C(=C\c1ccco1)NC(=O)c1ccccc1Br (centres undefined) | -7 | 11 | 24* | -3 | -3
Cc1nn2c(nc1=O)SCC(c1ccccc1)=N2 | 10 | -4 | 24* | -10 | 2
C=CCNC(=O)c1ccc(-c2nc(-c3ccccc3)cs2)cc1 | -1 | -2 | 2 | -6 | -9
Cc1ccc2nc(SCC(=O)N/N=C/c3ccco3)cc(C)c2c1 | 5 | -3 | 0 | 6 | -26
COc1cccc(CN2CCNC(=O)C2CC(=O)NCC(C)(C)N2CCOCC2)c1OC (centres undefined) | -1 | 1 | 0 | 1 | 2
O=C(CSc1nc2ccccc2c(=O)[nH]1)c1ccc(O)cc1O | 4 | -11 | 3 | -8 | -8
O=S(=O)(Cc1ccccc1)N1CCNCC1 | 5 | -1 | -2 | -4 | 4
COc1ccc(OC)c2c1C(=O)C(Cl)=C(Cl)C2=O | 10 | 24 | 91* | -4 | 0
CCN(CC)c1ccc(NS(=O)(=O)c2ccc3c(c2)oc(=O)n3C)c(C)c1 | 4 | 8 | 25* | -4 | -1
O=c1[nH][nH]c2c(N=Cc3ccccc3O)ccc(F)c12 | . | . | . | . | 47*
CCOc1ccc(N2C(=O)CC(SCC(=O)O)C2=O)cc1 (centres undefined) | -3 | 2 | 3 | 4 | 1
c1ccc(CC2CCN(c3nc4ccccc4n4nnnc34)CC2)cc1 | -15 | 3 | 1 | 33* | -7
Cc1cc(C(=O)O)ccc1-c1ccc(/C=C2\NC(=O)N(Cc3ccccc3Cl)C2=O)o1 | . | . | . | . | -9
CC(=O)c1ccc(NC(=O)c2ccc3nc(-c4ccco4)c(-c4ccco4)nc3c2)cc1 | . | . | . | . | 39*
O=c1cc(CN(Cc2ccccc2)Cc2ccccc2)c2c(ccc3ccccc32)o1 | -1 | -3 | 0 | -1 | .
CC1(C)CC(=O)N(CC(=O)N2CCN(c3ccc(F)cc3)CC2)c2ccccc2S1(=O)=O | -5 | 7 | -4 | . | .
CC1=CC(=O)C(C(C)C)=C/C1=N/OS(=O)(=O)c1ccccc1 | -1 | 4 | 16 | 1 | 4
SMILES | SIAE primary | ABHD4 inh | PRMT1 FP inh | TCR-CD3 inh | HTRA1 inh
N#Cc1c(Nc2ccccc2Cl)s[nH]c1=O | 0 | 4 | 23* | 2 | -5
COc1ccc(N)cc1-n1c(C)ccc1C | 13 | 28 | 27* | 0 | 21
N#Cc1cccc(NC(=O)Nc2cccs2)c1 | 10 | -3 | 6 | -12 | 0
Cc1ccc(-n2nc(C)c3c2OC(N)=C(C#N)C3c2ccc(C)o2)cc1 (centres undefined) | 7 | 28 | 19 | -1 | 10
CC(=O)c1cc(O)c2ccccc2c1O | -3 | 39* | 45* | 1 | 32
CCCNC(=O)c1ccccc1NC(=O)CN(c1ccccc1)S(=O)(=O)N(C)C | 3 | 5 | 1 | -2 | -13
CCc1[nH]nc2c1C(c1cccc(OC(=O)N3CCOCC3)c1)C(C#N)=C(N)O2 (centres undefined) | 25* | 0 | -1 | 7 | 2
COC(=O)c1cccc(-n2sc3ccccc3c2=O)c1 | 6 | 2 | 98* | -8 | 6
COc1ccc(NC(=O)/C(C#N)=C/c2cccnc2)c(OC)c1 | 5 | -1 | -1 | 6 | -4
O=C(Oc1nsnc1N1CCOCC1)N(c1ccccc1)c1ccccc1 | -4 | -3 | -1 | -2 | 4
COC(=O)C1=C(C)Nc2[nH]c(=S)[nH]c(=O)c2C1c1ccc(O)cc1 (centres undefined) | 1 | -3 | 25* | -10 | 3
CC(C)(C)S(=O)(=O)N1C[C@@H]2C(=C(CCO)C[C@@H]3C(=O)N(c4ccccc4)C(=O)[C@@H]32)[C@H]1CCO | -6 | -4 | -1 | 2 | .
Cc1ccc(CNC(=O)C2CCC(=O)N(CCCN3CCOCC3)C2)cc1 (centres undefined) | 5 | 4 | -2 | 2 | 4
C/C(=N\NC(=O)c1cccc(F)c1)c1ccc(NC(=O)Cc2ccccc2)cc1 | 4 | 2 | 4 | 2 | -4
O=C1N2Cc3ccccc3C2CS(=O)(=O)N1C1CCCC1 (centres undefined) | -4 | -3 | 7 | . | .
C=CCN(CC#Cc1ccccn1)Cc1ccc(OC)cc1OC | 9 | -5 | -1 | . | .
COc1ccc(C2=CSC(/N=C/c3ccc(F)cc3)=NN2)cc1 | 2 | -7 | 24* | -1 | 4
CCOC(=O)c1cc2c(OC)ccc(OC)c2n1CC(=O)c1ccccc1 | 4 | 2 | 0 | 3 | -4
S=c1[nH]nc(-c2ccco2)n1/N=C/c1ccc(Cl)c(Cl)c1 | 0 | -2 | 22* | -1 | -7
O=C1CC(N2CCSCC2)C(=O)N1c1ccc(Br)cc1 (centres undefined) | -6 | 3 | 14 | -11 | 2
O=C(CSc1nnnn1-c1ccc2c(c1)OCCO2)N1CCc2ccccc21 | 27* | 11 | 0 | 2 | -3
CCN=c1scc(-c2ccco2)n1/N=C/c1ccc(O)cc1 | 11 | 20 | 7 | 5 | 16
O=C(c1ccccc1)N1CCN(c2ccc(NCc3ccc4c(c3)OCO4)cc2)CC1 | 0 | 19 | 1 | 1 | 30
CC1CCN(C(=O)CN2C(=O)NC(c3ccccc3)(c3ccccc3)C2=O)CC1 | -16 | -4 | -3 | -2 | -3
CC(=O)N1CC[n+]2c(-c3ccc(Cl)cc3Cl)csc21 | 2 | 7 | 57* | 12 | 3
CN(C)CCCN(C(=O)c1ccc(S(=O)(=O)N2CCc3ccccc32)cc1)c1nc2ccc(F)cc2s1 | -5 | 7 | 23* | 5 | -26
O=C(/C=C1\NC2(CCCC2)Cc2ccccc21)N1CCOCC1 | 2 | 0 | 27* | 6 | 1
